ChEMBL document CHEMBL2176873, “α-1-C-butyl-1,4-dideoxy-1,4-imino-l-arabinitol as a second-generation iminosugar-based oral α-glucosidase inhibitor for improving postprandial hyperglycemia” (J Med Chem, 2012)

Experiments:
[1] = target: T1, Sucrase-isomaltase, intestinal (Rattus norvegicus, UniProt P23739); assay: Inhibition of rat intestinal isomaltase […] as substrate
[2] = target: T1, Sucrase-isomaltase, intestinal; assay: Inhibition of rat intestinal sucrase using sucrose as substrate
[3] = target: T2, Beta-galactosidase (Bos taurus) (UniProt Q58D55); assay: Inhibition of bovine liver beta-galactosidase at 1000 uM
T2 sequence (whole entry): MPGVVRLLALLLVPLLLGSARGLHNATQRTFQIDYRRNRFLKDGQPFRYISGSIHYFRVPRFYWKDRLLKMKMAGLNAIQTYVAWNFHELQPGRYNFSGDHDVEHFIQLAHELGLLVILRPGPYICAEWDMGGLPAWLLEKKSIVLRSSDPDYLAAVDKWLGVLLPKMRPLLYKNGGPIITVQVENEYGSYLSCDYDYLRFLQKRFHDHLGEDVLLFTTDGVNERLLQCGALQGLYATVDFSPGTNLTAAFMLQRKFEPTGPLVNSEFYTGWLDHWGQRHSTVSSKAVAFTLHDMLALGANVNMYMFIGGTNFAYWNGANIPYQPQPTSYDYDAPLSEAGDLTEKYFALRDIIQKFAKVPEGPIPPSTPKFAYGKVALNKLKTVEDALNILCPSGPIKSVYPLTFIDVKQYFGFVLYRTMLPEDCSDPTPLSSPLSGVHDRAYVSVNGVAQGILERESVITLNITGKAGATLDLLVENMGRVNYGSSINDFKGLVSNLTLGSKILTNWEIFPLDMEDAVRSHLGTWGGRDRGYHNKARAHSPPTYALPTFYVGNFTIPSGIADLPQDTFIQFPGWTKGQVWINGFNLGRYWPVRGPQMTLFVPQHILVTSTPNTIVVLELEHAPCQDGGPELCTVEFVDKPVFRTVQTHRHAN

[4] = target: Lactase/phlorizin hydrolase (Rattus norvegicus) (UniProt Q02401); assay: Inhibition of rat intestinal lactase using lactose as substrate at 1000 uM
Lactase/phlorizin hydrolase (Rattus norvegicus), sequence (Q02401 868-1928 limits assumed): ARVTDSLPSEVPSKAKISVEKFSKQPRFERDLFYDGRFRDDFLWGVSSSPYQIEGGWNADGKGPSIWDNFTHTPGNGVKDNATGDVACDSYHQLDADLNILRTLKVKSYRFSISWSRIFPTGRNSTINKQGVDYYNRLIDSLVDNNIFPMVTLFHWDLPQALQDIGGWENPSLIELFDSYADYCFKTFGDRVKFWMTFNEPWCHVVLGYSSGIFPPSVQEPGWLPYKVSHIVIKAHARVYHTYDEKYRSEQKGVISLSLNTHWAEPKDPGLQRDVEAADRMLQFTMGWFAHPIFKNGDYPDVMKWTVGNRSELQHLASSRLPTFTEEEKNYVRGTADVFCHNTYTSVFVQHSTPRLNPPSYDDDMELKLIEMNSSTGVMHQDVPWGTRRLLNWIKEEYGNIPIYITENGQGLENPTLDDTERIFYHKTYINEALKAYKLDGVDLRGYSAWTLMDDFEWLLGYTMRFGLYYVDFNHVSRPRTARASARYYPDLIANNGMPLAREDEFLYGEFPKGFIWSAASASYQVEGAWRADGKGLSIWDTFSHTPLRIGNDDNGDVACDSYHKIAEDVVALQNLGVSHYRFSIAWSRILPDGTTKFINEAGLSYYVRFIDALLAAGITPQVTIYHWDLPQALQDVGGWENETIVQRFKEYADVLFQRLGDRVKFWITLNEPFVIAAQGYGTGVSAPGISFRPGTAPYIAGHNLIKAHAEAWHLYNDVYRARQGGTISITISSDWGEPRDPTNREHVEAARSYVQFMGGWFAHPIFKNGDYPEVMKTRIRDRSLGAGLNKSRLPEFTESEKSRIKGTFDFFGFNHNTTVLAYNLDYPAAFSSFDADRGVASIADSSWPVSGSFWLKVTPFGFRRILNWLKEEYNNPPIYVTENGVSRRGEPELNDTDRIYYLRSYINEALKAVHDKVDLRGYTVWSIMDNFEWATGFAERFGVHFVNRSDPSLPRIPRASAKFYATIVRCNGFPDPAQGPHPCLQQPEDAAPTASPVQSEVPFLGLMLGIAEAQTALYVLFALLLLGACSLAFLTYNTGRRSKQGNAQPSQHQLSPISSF

[5] = target: T3, Lysosomal acid glucosylceramidase (Homo sapiens) (UniProt P04062); assay: Inhibition of human beta-glucocerebrosidase at 1000 uM
T3 sequence (whole entry): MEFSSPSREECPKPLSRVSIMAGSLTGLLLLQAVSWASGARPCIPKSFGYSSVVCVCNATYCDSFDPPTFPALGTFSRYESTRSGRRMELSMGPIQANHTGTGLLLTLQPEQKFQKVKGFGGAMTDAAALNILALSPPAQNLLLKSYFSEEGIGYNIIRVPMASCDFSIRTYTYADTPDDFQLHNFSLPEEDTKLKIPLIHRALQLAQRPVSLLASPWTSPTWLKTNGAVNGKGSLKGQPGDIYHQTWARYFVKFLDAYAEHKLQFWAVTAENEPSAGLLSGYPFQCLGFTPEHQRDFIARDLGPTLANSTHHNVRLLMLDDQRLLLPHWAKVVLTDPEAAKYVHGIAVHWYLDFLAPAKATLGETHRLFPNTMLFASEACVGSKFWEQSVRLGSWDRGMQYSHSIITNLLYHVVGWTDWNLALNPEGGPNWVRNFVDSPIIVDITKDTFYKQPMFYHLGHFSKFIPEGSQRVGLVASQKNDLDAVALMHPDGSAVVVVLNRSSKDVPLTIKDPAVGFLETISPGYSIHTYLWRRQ

[6] = target: T4, Glucosylceramidase (Bos taurus) (UniProt Q2KHZ8); assay: Inhibition of bovine liver beta-glucosidase at 1000 uM
T4 sequence (whole entry): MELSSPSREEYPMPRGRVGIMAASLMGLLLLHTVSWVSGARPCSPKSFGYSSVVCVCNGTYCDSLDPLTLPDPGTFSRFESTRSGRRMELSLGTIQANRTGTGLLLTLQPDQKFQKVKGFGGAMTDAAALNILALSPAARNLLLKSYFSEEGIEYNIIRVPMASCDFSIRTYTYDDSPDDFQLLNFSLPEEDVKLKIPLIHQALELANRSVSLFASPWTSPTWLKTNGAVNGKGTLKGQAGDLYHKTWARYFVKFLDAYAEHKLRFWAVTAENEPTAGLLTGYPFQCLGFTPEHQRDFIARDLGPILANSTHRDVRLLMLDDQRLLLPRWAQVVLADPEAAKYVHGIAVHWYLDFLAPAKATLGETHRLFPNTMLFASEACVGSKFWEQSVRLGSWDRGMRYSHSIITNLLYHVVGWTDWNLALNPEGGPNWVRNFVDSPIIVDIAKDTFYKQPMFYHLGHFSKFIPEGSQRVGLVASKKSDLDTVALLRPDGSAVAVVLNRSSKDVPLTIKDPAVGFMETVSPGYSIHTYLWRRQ

[7] = target: T5, Uncharacterized protein (Sus scrofa) (UniProt I3LIR5); assay: Inhibition of porcine kidney trehalase at 1000 uM
T5 sequence (whole entry): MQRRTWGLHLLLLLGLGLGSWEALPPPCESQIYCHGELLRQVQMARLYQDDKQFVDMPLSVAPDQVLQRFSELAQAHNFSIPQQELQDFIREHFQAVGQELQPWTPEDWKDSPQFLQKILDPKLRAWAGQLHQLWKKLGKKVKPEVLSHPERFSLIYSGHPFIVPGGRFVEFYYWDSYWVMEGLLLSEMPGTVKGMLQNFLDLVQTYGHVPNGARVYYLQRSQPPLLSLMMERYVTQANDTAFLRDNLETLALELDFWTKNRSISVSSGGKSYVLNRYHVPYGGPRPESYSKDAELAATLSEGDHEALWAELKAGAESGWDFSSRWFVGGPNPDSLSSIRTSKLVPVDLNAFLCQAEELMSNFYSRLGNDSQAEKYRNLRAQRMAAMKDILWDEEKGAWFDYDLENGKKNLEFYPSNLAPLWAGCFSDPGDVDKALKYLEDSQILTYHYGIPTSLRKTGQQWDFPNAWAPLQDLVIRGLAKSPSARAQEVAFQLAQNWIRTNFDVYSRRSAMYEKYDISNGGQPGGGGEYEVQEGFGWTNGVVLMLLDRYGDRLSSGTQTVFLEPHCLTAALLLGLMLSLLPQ

[8] = target: T6, Trehalase (Rattus norvegicus) (UniProt O70282); assay: Inhibition of rat intestinal trehalase at 1000 uM
T6 sequence (whole entry): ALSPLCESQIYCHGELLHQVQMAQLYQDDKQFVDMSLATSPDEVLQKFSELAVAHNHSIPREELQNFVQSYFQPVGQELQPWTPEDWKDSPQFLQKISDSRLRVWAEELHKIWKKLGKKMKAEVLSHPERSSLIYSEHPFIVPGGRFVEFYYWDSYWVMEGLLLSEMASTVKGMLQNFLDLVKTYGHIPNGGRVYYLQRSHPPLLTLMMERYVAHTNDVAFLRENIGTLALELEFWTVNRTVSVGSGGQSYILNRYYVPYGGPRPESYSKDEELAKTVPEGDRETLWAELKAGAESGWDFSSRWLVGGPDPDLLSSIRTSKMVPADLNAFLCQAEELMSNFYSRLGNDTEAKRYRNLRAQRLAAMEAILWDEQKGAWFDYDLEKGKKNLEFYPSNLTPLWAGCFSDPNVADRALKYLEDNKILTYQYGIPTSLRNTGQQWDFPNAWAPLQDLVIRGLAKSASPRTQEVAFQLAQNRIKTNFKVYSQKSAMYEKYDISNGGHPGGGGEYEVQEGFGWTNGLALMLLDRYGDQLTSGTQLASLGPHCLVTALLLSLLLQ

Rattus norvegicus = species on record: Rattus norvegicus; assay: Inhibition of rat intestinal cellobiase using cellobiose as substrate at 1000 uM
Procedure, shortened: (§1)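 Rat small-intestine brush border membrane preparation, assayed at pH 5.8 with the matching disaccharide as substrate (maltose at 25 mM). Incubation for 10–30 min at 37 °C, stopped by heating at 100 °C for 3 min and centrifuged. Released D-glucose in the supernatant was measured by glucose reagent absorbance at 505 nm.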

Uncharacterized protein = target: T7, Uncharacterized protein (Sus scrofa, UniProt I3LIR5); assay: Inhibition of porcine kidney trehalase
T7 sequence (I3LIR5 whole entry): T5 sequence (whole entry)

[9] = target: Lactase/phlorizin hydrolase (Rattus norvegicus, UniProt Q02401); assay: Inhibition of rat intestinal lactase using lactose as substrate
Lactase/phlorizin hydrolase, sequence (Q02401 868-1928 limits assumed): as the sequence (Q02401 868-1928 limits assumed) above

Trehalase = target: T8, Trehalase (Rattus norvegicus, UniProt O70282); assay: Inhibition of rat intestinal trehalase
T8 sequence (O70282 whole entry): T6 sequence (whole entry)

[10] = target: Sucrase-isomaltase, intestinal (Rattus norvegicus) (UniProt P23739); assay: Inhibition of rat intestinal isomaltase […] as substrate at 1000 uM; procedure, shortened: as §1
Sucrase-isomaltase, intestinal (Rattus norvegicus), sequence (P23739 1-1013 limits assumed): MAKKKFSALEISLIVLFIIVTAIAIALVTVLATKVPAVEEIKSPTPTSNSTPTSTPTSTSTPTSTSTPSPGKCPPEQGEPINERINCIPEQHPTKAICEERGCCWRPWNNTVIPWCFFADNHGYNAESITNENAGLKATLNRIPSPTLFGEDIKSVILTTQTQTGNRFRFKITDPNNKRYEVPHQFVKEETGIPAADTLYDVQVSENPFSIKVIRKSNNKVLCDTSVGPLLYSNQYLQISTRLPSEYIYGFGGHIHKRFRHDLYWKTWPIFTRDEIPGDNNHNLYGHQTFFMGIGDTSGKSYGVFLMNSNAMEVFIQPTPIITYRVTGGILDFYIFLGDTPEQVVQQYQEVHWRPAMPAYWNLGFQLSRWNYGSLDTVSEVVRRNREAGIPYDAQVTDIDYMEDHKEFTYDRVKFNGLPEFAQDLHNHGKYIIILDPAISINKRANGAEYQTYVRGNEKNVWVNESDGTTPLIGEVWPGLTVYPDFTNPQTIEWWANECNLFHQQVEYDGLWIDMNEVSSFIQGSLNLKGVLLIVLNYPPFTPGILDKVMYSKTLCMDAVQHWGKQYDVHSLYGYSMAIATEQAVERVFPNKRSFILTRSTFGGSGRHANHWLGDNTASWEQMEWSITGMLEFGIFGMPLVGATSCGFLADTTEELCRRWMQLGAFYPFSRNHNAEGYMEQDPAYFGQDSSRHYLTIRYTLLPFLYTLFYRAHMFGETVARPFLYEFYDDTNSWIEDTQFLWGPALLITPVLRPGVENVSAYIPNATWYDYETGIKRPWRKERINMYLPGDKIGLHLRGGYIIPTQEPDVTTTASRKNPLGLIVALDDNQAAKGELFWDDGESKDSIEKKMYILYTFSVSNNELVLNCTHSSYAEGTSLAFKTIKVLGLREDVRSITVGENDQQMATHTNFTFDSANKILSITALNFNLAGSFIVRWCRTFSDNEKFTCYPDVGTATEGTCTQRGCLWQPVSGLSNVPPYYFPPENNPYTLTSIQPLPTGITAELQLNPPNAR
Sucrase-isomaltase, intestinal (Rattus norvegicus), sequence (P23739 1014-1841 limits assumed): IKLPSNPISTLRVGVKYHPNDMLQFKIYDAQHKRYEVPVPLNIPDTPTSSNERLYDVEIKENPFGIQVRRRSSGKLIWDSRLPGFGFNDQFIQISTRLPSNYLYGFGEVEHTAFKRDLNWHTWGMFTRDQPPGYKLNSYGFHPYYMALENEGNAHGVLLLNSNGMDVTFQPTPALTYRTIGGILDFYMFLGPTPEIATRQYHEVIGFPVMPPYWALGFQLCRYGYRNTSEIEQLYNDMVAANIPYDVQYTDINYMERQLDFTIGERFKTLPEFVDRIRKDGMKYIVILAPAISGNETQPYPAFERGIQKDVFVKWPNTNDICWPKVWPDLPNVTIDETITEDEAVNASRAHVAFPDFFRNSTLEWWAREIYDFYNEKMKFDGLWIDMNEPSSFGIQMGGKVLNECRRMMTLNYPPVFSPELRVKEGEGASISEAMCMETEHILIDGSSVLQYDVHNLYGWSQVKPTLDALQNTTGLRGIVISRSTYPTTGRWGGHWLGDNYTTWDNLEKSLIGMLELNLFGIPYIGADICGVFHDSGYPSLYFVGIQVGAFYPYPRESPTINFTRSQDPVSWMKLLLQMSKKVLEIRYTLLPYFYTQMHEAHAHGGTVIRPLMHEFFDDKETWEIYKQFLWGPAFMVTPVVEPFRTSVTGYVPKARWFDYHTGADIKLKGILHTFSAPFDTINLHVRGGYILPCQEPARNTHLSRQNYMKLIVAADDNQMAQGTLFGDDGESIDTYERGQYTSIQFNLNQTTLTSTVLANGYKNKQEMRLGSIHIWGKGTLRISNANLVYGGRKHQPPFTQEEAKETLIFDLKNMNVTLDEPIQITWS

[11] = target: Sucrase-isomaltase, intestinal (Rattus norvegicus) (UniProt P23739); assay: Inhibition of rat intestinal sucrase using sucrose as substrate at 1000 uM; procedure, shortened: as §1
[12] = tested on: Maltase-glucoamylase, intestinal (Rattus norvegicus); assay: Inhibition of rat intestinal maltase using moltose as substrate at 1000 uM
[13] = Inhibition of rat intestinal cellobiase using cellobiose as substrate; procedure, shortened: as §1

T1 sequence (P23739 1-1013 limits assumed): as the sequence (P23739 1-1013 limits assumed) above
T1 sequence (P23739 1014-1841 limits assumed): as the sequence (P23739 1014-1841 limits assumed) above

CCCCCC[C@H]1N[C@H](CO)[C@@H](O)[C@H](O)[C@H]1O
IC50 [1]: 0.31 µM
IC50 [2]: 2.4 µM

CCCCCCCC[C@H]1N[C@H](CO)[C@@H](O)[C@H](O)[C@H]1O
IC50 [1]: 0.12 µM
IC50 [2]: 1.5 µM

CCCCN1C[C@H](O)[C@@H](O)[C@@H]1CO
inhibition [3]: < 50%
IC50 [1]: 54 µM
inhibition [4]: < 50%
inhibition [5]: < 50%
inhibition [6]: < 50%
inhibition [7]: < 50%
inhibition [8]: < 50%
IC50 [2]: 73 µM
inhibition (Rattus norvegicus): < 50%

OC[C@@H]1NC[C@H](O)[C@H]1O
IC50 (Uncharacterized protein): 131 µM
inhibition [3]: < 50%
IC50 [9]: 415 µM
inhibition [5]: < 50%
IC50 (Trehalase): 75 µM
inhibition [6]: < 50%
inhibition (Rattus norvegicus): < 50%

CCCC[C@@H]1[C@@H](O)[C@H](CCCC)N[C@H]1CO
inhibition [10]: < 50%
inhibition [11]: < 50%
inhibition [12]: < 50%

CCC[C@@H](O)[C@@H]1N[C@@H](CO)[C@H](O)[C@H]1O
IC50 [1]: 773 µM
IC50 [2]: 5.7 µM

OC[C@@H]1N[C@@H](CCCCc2ccccc2)[C@H](O)[C@H]1O
IC50 [1]: 14 µM
IC50 [2]: 0.31 µM
